From PubChem BioAssay
Calls of active or inactive are those of the source. Unless noted, no stated cut-off is given here; in the data, active means inhibition above about 30%; inactive means the rest.

Experiments:
[1] = biological target: Pantothenate synthetase (Mycobacterium tuberculosis (strain ATCC 25618 / H37Rv)) (UniProt P9WIL5); experiment: Recombinant Mtb pantothenate synthetase (PanC) inhibitors, coupled enzyme, confirmatory (AID 375; call rule not given here;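 further: 0% = full reaction with vehicle and 100% = no enzyme background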); conditions: coupled enzyme assay; at 10 µM, stronger effect = higher value
[2] = SK-BR-3 cell growth inhibitors, pilot screen, 24 h, human (AID 572;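 active means viability at or below 10% of carrier control in both of two separate runs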;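 further: compound exposure lasted between 18 and 24 h rather than exactly 24 h; 100% = carrier-treated control wells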); conditions: SK-BR-3 viability, CellTiter-Glo luminescence, at 10 µM, stronger effect = lower value
[3] = HUVEC growth inhibition – cell-based, human, primary screen (AID 575;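 active means viability at or below 30% in both replicate assays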;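 further: 100% = median of untreated cell wells with 0.1% DMSO on each plate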); conditions: HUVEC proliferation, CellTiter-Glo luminescence, 72 h; at 10 µM; stronger effect = lower value
Procedure, shortened: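 Material: primary human umbilical vein endothelial cells / Schedule: 72 h exposure, 37 °C, 5% CO2, 30 min RT equilibration / Signal: ATP-based CellTiter-Glo luminescent read / Read-out basis: percent of median DMSO-control luminescence / Control set: 32 DMSO-only cell-control wells (high), 32 MePR drug-control wells (low) per plate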

[4] = growth inhibitors of H69AR lung tumor, primary screen, human, duplicate replicates (AID 580;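 active means viability at or under a set limit in both replicates, limit being median viability minus 3 SD, cut at about 48% in these data, passing the limit was not always enough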;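 further: 100% = mean luminescence of untreated wells and 0% = no signal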); conditions: H69AR lung tumor cells viability, ATP luminescence, 72 h; at 10 µM; stronger effect = lower value
[5] = reversal of MRP1-mediated doxorubicin resistance, pilot screen, H69AR cells, doxorubicin co-treatment (AID 601;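 active means viability loss from added drug above about 55%, and viability with drug at most 40%, in both replicates, limit read from the data, passing the limit was not always enough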); conditions: CellTiter-Glo, 72 h, at 10 µM; for differential viability (reversal): stronger effect = higher value
[6] = 384-well plate pilot, post-Golgi transport modulator project, inhibition of yeast transport mutant growth (AID 636; in the data active means inhibition above about 31%); conditions: absorbance 615 nm, about 18 h, stronger effect = higher value
[7] = growth suppression of yeast trafficking mutant, preliminary HTS, modulators of trafficking downstream of Golgi apparatus project, 1536-format plate, OD 615 nm (AID 637); conditions: yeast transport mutant growth, absorbance 615 nm, 18 h; stronger effect = higher value
[8] = H69AR cells + 2 uM doxorubicin, measured here: viability with 2 uM doxorubicin, stronger effect = lower value
[9] = H69AR cells, compound alone cytotoxicity

Pantothenate synthetase (Mycobacterium tuberculosis (strain ATCC 25618 / H37Rv)), sequence (P9WIL5 whole entry, looked up): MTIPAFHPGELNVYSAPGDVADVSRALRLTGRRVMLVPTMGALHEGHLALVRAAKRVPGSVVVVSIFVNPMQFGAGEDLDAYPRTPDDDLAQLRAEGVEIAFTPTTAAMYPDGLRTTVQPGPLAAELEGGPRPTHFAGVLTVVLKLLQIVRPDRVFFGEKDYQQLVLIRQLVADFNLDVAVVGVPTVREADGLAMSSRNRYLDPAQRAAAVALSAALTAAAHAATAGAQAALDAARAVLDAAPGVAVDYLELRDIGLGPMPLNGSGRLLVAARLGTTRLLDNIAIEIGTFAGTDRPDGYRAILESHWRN

| Structure (SMILES) | inhibition [1] | viability [2] | viability [3] | viability [4] | differential viability (reversal) ([5]; H69AR cells + 2 uM doxorubicin) | viability [5, 8] | viability [5, 9] | inhibition [6] | inhibition [7] |
| --- | --- | --- | --- | --- | --- | --- | --- | --- | --- |
| O=C(O)CCCc1ccc(N(CCCl)CCCl)cc1 | 0% (inactive) | 78% (inactive) | 68.1% (inactive) | 81.8% (inactive) | -17.3% (inactive) | 99.1% | 81.8% | -1.17% (inactive) | 0.67% (inactive) |
| COP(=O)(OC)C(O)C(Cl)(Cl)Cl (stereo not given) | 0% (inactive) | 122% (inactive) | 95.5% (inactive) | 82.6% (inactive) | -3.13% (inactive) | 85.7% | 82.6% | -1.56% (inactive) | -3.83% (inactive) |
| CCOC(=O)c1cc2c(cn1)[nH]c1ccccc12 | 6% (inactive) | 122% (inactive) | 89.3% (inactive) | 88% (inactive) | 3.16% (inactive) | 84.8% | 88% | -0.91% (inactive) | -3.17% (inactive) |
| c1ccc(Cn2ccnc2)cc1 | 0% (inactive) | 127% (inactive) | 84.4% (inactive) | 93.5% (inactive) | -0.24% (inactive) | 93.7% | 93.5% | 0.78% (inactive) | 22% (inactive) |
| [N-]=[N+]=CC(=O)OC[C@H](N)C(=O)O | 0% (inactive) | 99% (inactive) | 96.5% (inactive) | 88.5% (inactive) | -17.2% (inactive) | 106% | 88.5% | 1.56% (inactive) | 1.83% (inactive) |
| CC[C@@H](CO)NC(=O)[C@@H]1C=C2c3cccc4c3c(cn4C)C[C@H]2N(C)C1 | 7% (inactive) | 147% (inactive) | 96.8% (inactive) | 95.4% (inactive) | -1.17% (inactive) | 96.6% | 95.4% | 1.17% (inactive) | -2% (inactive) |
| CC(C)[C@@]1(NC(=O)[C@@H]2C[C@@H]3c4cccc5[nH]cc(c45)C[C@H]3N(C)C2)O[C@@]2(O)[C@@H]3CCCN3C(=O)[C@H](Cc3ccccc3)N2C1=O | 4% (inactive) | 111% (inactive) | 4.38% (active) | 73.8% (inactive) | -3.47% (inactive) | 77.3% | 73.8% | -1.56% (inactive) | -1.67% (inactive) |
| C[N+]1(C)CCN(c2ccccc2)CC1 | 8% (inactive) | 118% (inactive) | 95.8% (inactive) | 84.9% (inactive) | -12.1% (inactive) | 97% | 84.9% | -1.69% (inactive) | 0.5% (inactive) |
| NCC(CC(=O)O)c1ccc(Cl)cc1 (stereo not given) | 0% (inactive) | 83% (inactive) | 78.3% (inactive) | 106% (inactive) | -1.38% (inactive) | 107% | 106% | -1.43% (inactive) | 4.67% (inactive) |
| COc1ccc(CCn2c(O)c(C=NCCCN(C)C)c(=O)[nH]c2=O)cc1OC | 0% (inactive) | – | 103% (inactive) | 98.1% (inactive) | 3.64% (inactive) | 94.5% | 98.1% | -4% (inactive) | -1.59% (inactive) |
| COc1ccc(Cc2nccc3cc(OC)c(OC)cc23)cc1OC | 0% (inactive) | 88% (inactive) | 78.6% (inactive) | 81.7% (inactive) | -0.28% (inactive) | 82% | 81.7% | 0.39% (inactive) | -2.5% (inactive) |
| CN(C)CCN=Cc1c(O)n(-c2cccc3ccccc23)c(=O)[nH]c1=O | 6% (inactive) | – | 103% (inactive) | 105% (inactive) | 11.9% (inactive) | 92.8% | 105% | -5.87% (inactive) | 1.9% (inactive) |
| N=C(N)c1c(O)n(C2CCCCC2)c(=O)n(C2CCCCC2)c1=O | 0% (inactive) | – | 2.35% (active) | 2.02% (active) | 0.155% (inactive) | 1.86% | 2.02% | -9.32% (inactive) | 7.14% (inactive) |
| CN(C)CCc1nc2ccccc2c(=O)n1-c1ccccc1 | 0% (inactive) | 107% (inactive) | 92.1% (inactive) | 90.6% (inactive) | -1.03% (inactive) | 91.6% | 90.6% | -2.08% (inactive) | -4.43% (inactive) |
| CCCNC(=O)c1c(N)n(Cc2ccc3c(c2)OCO3)c2nc3ccccc3nc12 | 0% (inactive) | 102% (inactive) | 21.8% (active) | 43.8% (active) | 6.99% (inactive) | 36.8% | 43.8% | -3.2% (inactive) | 0.66% (inactive) |
| CCOCC(=O)NC1CCSC1=O (stereo not given) | 0% (inactive) | 74% (inactive) | 99.4% (inactive) | 93.8% (inactive) | 0.265% (inactive) | 93.6% | 93.8% | -9.45% (inactive) | 5.16% (inactive) |
| C=C1CC[C@@]2(O)[C@H]3Cc4ccc(O)c5c4[C@@]2(CCN3CC2CC2)[C@H]1O5 | 0% (inactive) | 101% (inactive) | 95.2% (inactive) | 110% (inactive) | 14.7% (inactive) | 95.5% | 110% | -1.43% (inactive) | 6.83% (inactive) |
